ChEMBL document CHEMBL3286203, “Reactive oxygen species (ROS) inducible DNA cross-linking agents and their effect on cancer cells and normal lymphocytes” (J Med Chem, 2014)
Calls of active or inactive are those of the source. The calls are words filed in the database; no cut-off is given here.

Tests used:
[1] = test system: UO-31; assay: Cytotoxicity against human UO31 cells assessed as growth inhibition at 10 uM after 48 hrs by SRB assay; assay type: functional, cell-based
In short: (§1)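 NCI-60 DTP human tumour line screen. Cells grown in RPMI 1640 with 5% fetal bovine serum and 2 mM L-glutamine, plated at 5000–40 000 cells/well according to doubling time. Single dose of 10 μM for 48 h at 37 °C, 5% CO2, 95% air, 100% humidity, two plates per line. Read-out is growth percent.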

[2] = test system: HOP-62; assay: Cytotoxicity against human HOP62 cells assessed as growth inhibition at 10 uM after 48 hrs by SRB assay; assay type: functional, cell-based
In short: (§2)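 NCI DTP 60-cell-line screen run at the NCI. Cells were grown in RPMI 1640 with 5% FBS and 2 mM L-glutamine. They were seeded at 5000–40 000 cells/well depending on doubling time and grown in two plates per line. Each was exposed to a single 10 μM dose for 48 h at 37 °C, 5% CO2, 95% air, 100% humidity. Read-out was percent growth.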

[3] = test system: CAKI-1; assay: Cytotoxicity against human Caki1 cells assessed as growth inhibition at 10 uM after 48 hrs by SRB assay; assay type: functional, cell-based; in short: as §2
[4] = test system: EKVX; assay: Cytotoxicity against human EKVX cells assessed as growth inhibition at 10 uM after 48 hrs by SRB assay; assay type: functional, cell-based; in short: as §2
[5] = test system: CCRF-CEM; assay: Cytotoxicity against human CCRF-CEM cells assessed as growth inhibition at 10 uM after 48 hrs by SRB assay; assay type: functional, cell-based; in short: as §2
[6] = test system: OVCAR-4; assay: Cytotoxicity against human OVCAR4 cells assessed as growth inhibition at 10 uM after 48 hrs by SRB assay; assay type: functional, cell-based
In short: (§3)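 Single-dose screen run by the NCI Developmental Therapeutics Program (NCI-60). Cells were grown in RPMI 1640 with 5% fetal bovine serum and 2 mM L-glutamine. They were plated at 5000–40 000 cells/well, depending on doubling time. Each line was run in two plates and exposed to 10 μM drug for 48 h at 37 °C, 5% CO2, 100% humidity. Read-out was growth percent.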

[7] = test system: SK-OV-3; assay: Cytotoxicity against human SKOV3 cells assessed as growth inhibition at 10 uM after 48 hrs by SRB assay; assay type: functional, cell-based; in short: as §3
[8] = Induction of [32P]-labeled 49-mer oligonucleotide duplex DNA 12 with GNC sequence at terminus (unknown origin) interstrand cross-linking at 1 mM after 16 hrs by PAGE
In short: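 32P-labelled 12a (1.0 μM) annealed with 1.5 equiv of 12b in 10 mM potassium phosphate pH 7 / 100 mM NaCl (65 °C for 3 min, then slow cooling). Duplex incubated with compound (final 1 μM–5 mM), with or without H2O2, in NaCl and potassium phosphate pH 8 at room temperature for 16 h. Quenched in formamide; 20% denaturing PAGE.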

[9] = test system: SW-620; assay: Cytotoxicity against human SW620 cells assessed as growth inhibition at 10 uM after 48 hrs by SRB assay; assay type: functional, cell-based; in short: as §1
[10] = test system: SR; assay: Cytotoxicity against human SR cells assessed as growth inhibition at 10 uM after 48 hrs by SRB assay; assay type: functional, cell-based; in short: as §1
[11] = test system: MOLT-4; assay: Cytotoxicity against human MOLT4 cells assessed as growth inhibition at 10 uM after 48 hrs by SRB assay; assay type: functional, cell-based; in short: as §3
[12] = test system: ACHN; assay: Cytotoxicity against human ACHN cells assessed as growth inhibition at 10 uM after 48 hrs by SRB assay; assay type: functional, cell-based; in short: as §2
[13] = test system: COLO 205; assay: Cytotoxicity against human COLO205 cells assessed as growth inhibition at 10 uM after 48 hrs by SRB assay; assay type: functional, cell-based; in short: as §2
[14] = test system: U-251; assay: Cytotoxicity against human U251 cells assessed as growth inhibition at 10 uM after 48 hrs by SRB assay; assay type: functional, cell-based; in short: as §1
[15] = test system: UACC-257; assay: Cytotoxicity against human UACC257 cells assessed as growth inhibition at 10 uM after 48 hrs by SRB assay; assay type: functional, cell-based; in short: as §1
[16] = test system: NCI/ADR-RES; assay: Cytotoxicity against human NCI-ADR-RES cells assessed as growth inhibition at 10 uM after 48 hrs by SRB assay; assay type: functional, cell-based; in short: as §3
[17] = test system: HL-60(TB); assay: Cytotoxicity against human HL-60(TB) cells assessed as growth inhibition at 10 uM after 48 hrs by SRB assay; assay type: functional, cell-based; in short: as §2
[18] = test system: LOX IMVI; assay: Cytotoxicity against human LOXIMVI cells assessed as growth inhibition at 10 uM after 48 hrs by SRB assay; assay type: functional, cell-based; in short: as §2
[19] = test system: OVCAR-3; assay: Cytotoxicity against human OVCAR3 cells assessed as growth inhibition at 10 uM after 48 hrs by SRB assay; assay type: functional, cell-based; in short: as §3
[20] = test system: OVCAR-8; assay: Cytotoxicity against human OVCAR8 cells assessed as growth inhibition at 10 uM after 48 hrs by SRB assay; assay type: functional, cell-based; in short: as §3
[21] = test system: HOP-92; assay: Cytotoxicity against human HOP92 cells assessed as growth inhibition at 10 uM after 48 hrs by SRB assay; assay type: functional, cell-based; in short: as §2
[22] = test system: SF-295; assay: Cytotoxicity against human SF295 cells assessed as growth inhibition at 10 uM after 48 hrs by SRB assay; assay type: functional, cell-based; in short: as §3
[23] = test system: BT-549; assay: Cytotoxicity against human BT549 cells assessed as growth inhibition at 10 uM after 48 hrs by SRB assay; assay type: functional, cell-based; in short: as §2
[24] = test system: SNB-19; assay: Cytotoxicity against human SNB19 cells assessed as growth inhibition at 10 uM after 48 hrs by SRB assay; assay type: functional, cell-based; in short: as §1
[25] = test system: SNB-75; assay: Cytotoxicity against human SNB75 cells assessed as growth inhibition at 10 uM after 48 hrs by SRB assay; assay type: functional, cell-based; in short: as §1
[26] = test system: BT-549; assay: Cytotoxicity against human BT549 cells after 48 hrs by SRB assay; assay type: functional; conditions: BT-549, 48 h
In short: (§4)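 GI50 was determined in the NCI Developmental Therapeutics Program in vitro 60-line cancer screen. Tumour lines were maintained in RPMI 1640 containing 5% FBS and 2 mM L-glutamine. Cells were inoculated at 5000–40 000 cells/well according to each line's doubling time before drug exposure.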

[27] = test system: SF-295; assay: Cytotoxicity against human SF295 cells after 48 hrs by SRB assay; assay type: functional; conditions: SF-295, 48 h
In short: (§5)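 GI50 from the NCI Developmental Therapeutics Program in vitro human tumor cell screen. Cell lines were maintained in RPMI 1640 with 5% fetal bovine serum and 2 mM L-glutamine. They were seeded at 5000–40 000 cells/well, depending on each line's doubling time, then exposed to drug for 48 h at 37 °C, 5% CO2.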

[28] = test system: A549; assay: Cytotoxicity against human A549 cells after 48 hrs by SRB assay; assay type: functional; conditions: A549, 48 h; in short: as §4
[29] = test system: SK-MEL-2; assay: Cytotoxicity against human SK-MEL-2 cells after 48 hrs by SRB assay; assay type: functional; conditions: SK-MEL-2, 48 h; in short: as §5
[30] = test system: CCRF-CEM; assay: Cytotoxicity against human CCRF-CEM cells after 48 hrs by SRB assay; assay type: functional; in short: as §4
[31] = test system: SK-MEL-28; assay: Cytotoxicity against human SK-MEL-28 cells after 48 hrs by SRB assay; assay type: functional; conditions: SK-MEL-28, 48 h; in short: as §5
[32] = Cytotoxicity against human EKVX cells after 48 hrs by SRB assay; assay type: functional; in short: as §4
[33] = test system: T47D; assay: Cytotoxicity against human T47D cells after 48 hrs by SRB assay; assay type: functional
In short: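 GI50 from the NCI-60 DTP human tumour line screen. Lines grown in RPMI 1640 with 5% fetal bovine serum and 2 mM L-glutamine, plated at 5000–40 000 cells/well according to doubling time. Incubated 48 h at 37 °C, 5% CO2.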

Structure (SMILES) | growth inhibition (GI) [1] | growth inhibition (GI) [2] | growth inhibition (GI) [3] | growth inhibition (GI) [4] | growth inhibition (GI) [5] | growth inhibition (GI) [6] | growth inhibition (GI) [7] | Activity [8] | growth inhibition (GI) [9] | growth inhibition (GI) [10] | growth inhibition (GI) [11] | growth inhibition (GI) [12] | growth inhibition (GI) [13] | growth inhibition (GI) [14] | growth inhibition (GI) [15] | growth inhibition (GI) [16] | growth inhibition (GI) [17] | growth inhibition (GI) [18] | growth inhibition (GI) [19] | growth inhibition (GI) [20] | also measured
CC1(C)OB(c2ccc(COC(=O)N(CCCl)CCCl)cc2)OC1(C)C | inactive | inactive | inactive | inactive | inactive | inactive | inactive | inactive | inactive | inactive | inactive | inactive | inactive | inactive | inactive | inactive | inactive | inactive | inactive | inactive | growth inhibition (GI) [21]: inactive; growth inhibition (GI) [22]: inactive; growth inhibition (GI) [23]: inactive; growth inhibition (GI) [24]: inactive; growth inhibition (GI) [25]: inactive
CC1(C)OB(c2ccc(N(CCCl)CCOS(C)(=O)=O)cc2)OC1(C)C | Active | Active | Active | Active | Active | Active | Active | inactive | Active | Active | Active | Active | Active | Active | Active | Active | Active | Active | Active | Active | GI50 [26]: 12 µM; GI50 [27]: 2.99 µM; GI50 [28]: 4.98 µM; GI50 [29]: 21.5 µM; GI50 [30]: 4.01 µM; GI50 [31]: 15.6 µM; GI50 [32]: 24.5 µM; growth inhibition (GI) [21]: Active; growth inhibition (GI) [22]: Active; GI50 [33]: 8.49 µM; growth inhibition (GI) [23]: Active; growth inhibition (GI) [24]: Active; growth inhibition (GI) [25]: Active
CC1(C)OB(c2ccc(N(CCBr)CCOS(C)(=O)=O)cc2)OC1(C)C | Active | Active | Active | Active | Active | Active | Active | inactive | Active | Active | Active | Active | Active | Active | Active | Active | Active | Active | Active | Active | growth inhibition (GI) [21]: Active; growth inhibition (GI) [22]: Active; growth inhibition (GI) [23]: Active; growth inhibition (GI) [24]: Active; growth inhibition (GI) [25]: Active
CC1(C)OB(c2ccc(N(CCBr)CCBr)cc2)OC1(C)C | Active | Active | Active | Active | Active | Active | Active | inactive | Active | Active | Active | Active | Active | Active | Active | Active | Active | Active | Active | Active | growth inhibition (GI) [21]: Active; growth inhibition (GI) [22]: Active; growth inhibition (GI) [23]: Active; growth inhibition (GI) [24]: Active; growth inhibition (GI) [25]: Active
CC1(C)OB(c2ccc(N(CCCl)CCBr)cc2)OC1(C)C | Active | Active | Active | Active | Active | Active | Active | inactive | Active | Active | Active | Active | Active | Active | Active | Active | Active | Active | Active | Active | GI50 [26]: 12.1 µM; GI50 [27]: 2.64 µM; GI50 [28]: 4.88 µM; GI50 [29]: 20.8 µM; GI50 [30]: 5.03 µM; GI50 [31]: 20.6 µM; GI50 [32]: 22.5 µM; growth inhibition (GI) [21]: Active; growth inhibition (GI) [22]: Active; GI50 [33]: 12 µM; growth inhibition (GI) [23]: Active; growth inhibition (GI) [24]: Active; growth inhibition (GI) [25]: Active
